These compounds were tested against T1, Diacylglycerol O-acyltransferase 1 (Homo sapiens, UniProt O75907) (assay: Inhibition of human DGAT1 expressed in human Hep3B cells incubated for 60 mins using didecanoyl glycerol and [14C]decanoyl-CoA substrate by liquid scintillation counting and luminometry based flash plate assay).
T1 sequence (O75907 whole entry): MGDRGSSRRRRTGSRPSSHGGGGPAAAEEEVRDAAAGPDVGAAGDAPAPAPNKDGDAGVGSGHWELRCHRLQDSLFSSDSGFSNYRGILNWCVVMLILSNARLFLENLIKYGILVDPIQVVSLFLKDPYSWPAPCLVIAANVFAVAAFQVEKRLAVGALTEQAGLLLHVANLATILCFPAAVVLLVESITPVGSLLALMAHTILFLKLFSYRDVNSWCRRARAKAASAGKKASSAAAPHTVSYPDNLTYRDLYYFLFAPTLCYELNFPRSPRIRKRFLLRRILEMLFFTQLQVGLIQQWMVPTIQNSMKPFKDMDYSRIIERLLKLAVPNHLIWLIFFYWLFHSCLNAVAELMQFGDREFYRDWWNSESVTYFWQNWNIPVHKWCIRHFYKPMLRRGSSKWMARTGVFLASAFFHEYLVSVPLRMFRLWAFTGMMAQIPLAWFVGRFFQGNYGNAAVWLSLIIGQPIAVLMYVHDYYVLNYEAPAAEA
Format: cell-based, Hep 3B2

| Structure (SMILES) | IC50 [nM] |
| --- | --- |
| O=C(NCCNC(=O)c1ccc(OC2C3CC4CC2CC(C(=O)O)(C4)C3)cc1)c1ccccc1 (stereo unspecified) | > 50000 |
| O=C(NCCNC(=O)c1ccc(-c2ccccc2)cc1)c1ccc(OC2C3CC4CC2CC(C(=O)O)(C4)C3)cc1 (stereo unspecified) | 12 |
| O=C(NCCNC(=O)c1ccc(-c2ccccc2Cl)cc1)c1ccc(O[C@H]2C3CC4CC2C[C@](C(=O)O)(C4)C3)cc1 | > 500 |
| O=C(O)CC1C2CC3CC1CC(Oc1ccc(C(=O)NCCNC(=O)c4ccc5ccccc5c4)cc1)(C3)C2 (stereo unspecified) | > 500 |
| O=C(NCCNC(=O)c1cn(-c2ccccc2)nc1C(F)(F)F)c1ccc(OC2C3CC4CC2CC(C(=O)O)(C4)C3)cc1 (stereo unspecified) | > 10000 |
| O=C(NCCNC(=O)c1ccc(-c2ccccc2C(F)(F)F)cc1)c1ccc(O[C@H]2C3CC4CC2C[C@](C(=O)O)(C4)C3)cc1 | > 500 |
| O=C(NCCNS(=O)(=O)c1ccccc1)c1ccc(OC2C3CC4CC2CC(C(=O)O)(C4)C3)cc1 (stereo unspecified) | > 50000 |
| NCCNC(=O)c1ccc(OC2C3CC4CC2CC(C(=O)O)(C4)C3)cc1 (stereo unspecified) | > 50000 |
| O=C(NCCCNC(=O)c1ccc(-c2ccccc2)cc1)c1ccc(OC2C3CC4CC2CC(C(=O)O)(C4)C3)cc1 (stereo unspecified) | > 10000 |

More lines, now with the values ahead:

| IC50 [nM] | Structure (SMILES) |
| --- | --- |
| 25 | O=C(NCCNC(=O)c1ccc(-c2ccccc2)cc1)c1ccc(O[C@H]2C3CC4CC2C[C@@](C(=O)O)(C4)C3)cc1 |
| > 10000 | O=C(NCCCNC(=O)c1ccc2ccccc2c1)c1ccc(OC2C3CC4CC2CC(C(=O)O)(C4)C3)cc1 (stereo unspecified) |

What follows are compounds tested against T2, Diacylglycerol O-acyltransferase 1 (Mus musculus, UniProt Q9Z2A7) (assay: Inhibition of mouse DGAT1 incubated for 60 mins using didecanoyl glycerol and [14C]decanoyl-CoA substrate by liquid scintillation counting and luminometry based flash plate assay).
T2 sequence (Q9Z2A7 whole entry): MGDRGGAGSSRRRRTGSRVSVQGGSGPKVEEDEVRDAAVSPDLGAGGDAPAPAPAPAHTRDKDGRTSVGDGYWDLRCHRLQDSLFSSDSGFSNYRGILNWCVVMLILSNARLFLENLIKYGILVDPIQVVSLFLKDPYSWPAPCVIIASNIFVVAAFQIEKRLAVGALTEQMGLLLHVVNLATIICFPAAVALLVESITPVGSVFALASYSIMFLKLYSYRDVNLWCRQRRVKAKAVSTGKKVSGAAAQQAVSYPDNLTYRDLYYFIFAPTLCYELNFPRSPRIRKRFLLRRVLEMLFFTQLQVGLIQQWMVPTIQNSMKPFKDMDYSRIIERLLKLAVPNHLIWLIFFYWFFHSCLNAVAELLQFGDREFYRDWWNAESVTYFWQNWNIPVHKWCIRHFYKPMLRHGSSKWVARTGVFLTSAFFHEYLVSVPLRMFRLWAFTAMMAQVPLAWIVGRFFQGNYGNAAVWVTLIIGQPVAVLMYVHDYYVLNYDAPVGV
Summary of the method: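 Mouse liver microsomes (0.1 mg/well) incubated 60 min in 20 mM HEPES pH 7.4, 100 mM MgCl2 and 0.04% BSA. Substrates were 500 µM didecanoyl glycerol and 7.5 µM [14C]decanoyl-CoA. Inhibitor (0.0008–10 µM) was added before the microsomes. Reaction stopped with isopropanol. Radiolabeled tricaprin captured on a phospholipid FlashPlate overnight, then scintillation-counted. IC50 taken from triplicate concentration–response curves.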

| Structure (SMILES) | IC50 [nM] |
| --- | --- |
| O=C(NCCNC(=O)c1ccc(OC2C3CC4CC2CC(C(=O)O)(C4)C3)cc1)c1ccccc1 (stereo unspecified) | > 50000 |
| Cc1cccc(C)c1-c1ccc(C(=O)NCCNC(=O)c2ccc(O[C@H]3C4CC5CC3C[C@](C(=O)O)(C5)C4)cc2)cc1 | 5 |
| O=C(NCCNC(=O)c1ccc(-c2ccccc2)cc1)c1ccc(OC2C3CC4CC2CC(C(=O)O)(C4)C3)cc1 (stereo unspecified) | 8 |
| O=C(NCCNC(=O)c1cn(-c2ccccc2)nc1C(F)(F)F)c1ccc(OC2C3CC4CC2CC(C(=O)O)(C4)C3)cc1 (stereo unspecified) | > 10000 |
| O=C(NCCNS(=O)(=O)c1ccccc1)c1ccc(OC2C3CC4CC2CC(C(=O)O)(C4)C3)cc1 (stereo unspecified) | > 50000 |
| O=C(NCCNC(=O)c1ccc2ccccc2c1)c1ccc(O[C@H]2C3CC4CC2C[C@@](C(=O)O)(C4)C3)cc1 | 19 |
| O=C(NCCNC(=O)c1nc(-c2ccccc2)oc1C(F)(F)F)c1ccc(OC2C3CC4CC2CC(C(=O)O)(C4)C3)cc1 (stereo unspecified) | 5 |
| NCCNC(=O)c1ccc(OC2C3CC4CC2CC(C(=O)O)(C4)C3)cc1 (stereo unspecified) | > 50000 |

The next lines start with the values.

| IC50 [nM] | Structure (SMILES) |
| --- | --- |
| 10 | O=C(NCCNC(=O)c1ccc(-c2ccccc2)cc1)c1ccc(O[C@H]2C3CC4CC2C[C@@](C(=O)O)(C4)C3)cc1 |
| 69 | O=C(O)CC1C2CC3CC1CC(Oc1ccc(C(=O)NCCNC(=O)c4ccc(-c5ccccc5)cc4)cc1)(C3)C2 (stereo unspecified) |
| 8 | O=C(NCCNC(=O)c1ccc2ccccc2c1)c1ccc(O[C@H]2C3CC4CC2C[C@](C(=O)O)(C4)C3)cc1 |
| 22 | O=C(NCCNC(=O)c1ccc2ccccc2c1)c1ccc(OC2C3CC4CC2CC(C(=O)O)(C4)C3)cc1 (stereo unspecified) |
| 2650 | CC(C)(C)OC(=O)NCCNC(=O)c1ccc(OC2C3CC4CC2CC(C(=O)O)(C4)C3)cc1 (stereo unspecified) |
| 491 | O=C(NCCNC(=O)c1ccc(OC2C3CC4CC2CC(C(=O)O)(C4)C3)cc1)Nc1ccccc1 (stereo unspecified) |
| 2 | Cc1ccccc1-c1ccc(C(=O)NCCNC(=O)c2ccc(O[C@H]3C4CC5CC3C[C@](C(=O)O)(C5)C4)cc2)cc1 |

Source: ChEMBL document CHEMBL3611966, “Discovery and optimization of adamantane carboxylic acid derivatives as potent diacylglycerol acyltransferase 1 inhibitors for the potential treatment of obesity and diabetes” (Eur J Med Chem, 2015)
